# Data as given in ChEMBL document CHEMBL2021869, “Pharmacological evaluation of a novel cyclic phosphatidic acid derivative 3-S-cyclic phosphatidic acid (3-S-cPA)” (Bioorg Med Chem, 2012).
# Active and inactive are the calls of the source. The rule behind the calls is not given here.
# Assays:
# [1] = molecular target: Autotaxin (Bos taurus) (UniProt A1A4K5); test: Inhibition of ATX in fetal bovine serum using FS-3 as substrate at 10 uM after 2 hrs by fluorescence assay
# How it was run: (§1)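 ATX source: fetal bovine serum, mixed with compound in 0.1% BSA and 1 µM FS-3 in Tris-HCl pH 8.0 buffer (1 mM CaCl2, 1 mM MgCl2, 5 mM KCl, 140 mM NaCl). Fluorescence (485/530 nm) read before and after 2 h at 37 °C; pre-incubation value subtracted, normalized to vehicle as percent inhibition; triplicate wells, mean ± S.E.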
# [2] = molecular target: Autotaxin (Bos taurus) (UniProt A1A4K5); test: Inhibition of ATX in fetal bovine serum using FS-3 as substrate at 0.1 to 10 uM after 2 hrs by fluorescence assay; how it was run: as §1
# [3] = molecular target: Autotaxin (Homo sapiens) (UniProt Q13822); test: Inhibition of ATX-mediated human MDA-MB-231 cell migration at 10 uM after 8 hrs by Cyto Fluor spectrophotometry relative to lysophosphatidyl choline
# How it was run: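 Calcein-AM-stained MDA-MB-231 cells (4 × 10^5 cells/mL in DMEM with 0.1% fatty-acid-free BSA) placed in upper wells over 8-µm pore membranes; lower wells held 200 µM LPC plus 10 µM compound. Incubated 8 h at 37 °C; non-migrated cells wiped off, migrated-cell fluorescence read at 485/530 nm. Percent of LPC-only control; triplicate wells, ≥3 independent experiments.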
# [4] = system: Rattus norvegicus; test: (§2) Neuroprotective effect against transient cerebral ischemia-induced delayed neuronal death in Wistar rat hippocampal CA1 region assessed as decrease in GFAP accumulation at 180 ug/kg/5 days dosed through mini-osmotic pump measured after 5 days of occlusion for 8 mins by immunohistochemical staining relative to control; assay type: functional, organism-based
# How it was run: (§3)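 Male Wistar rats under halothane; compound (180 µg·kg−1·5 days−1) or 0.2% fatty-acid-free BSA vehicle given by subcutaneous pump implanted 35–60 min before ischemia. Vertebral arteries ligated, both carotids occluded 8 min at ~37.5 °C. On day 5, formalin perfusion and paraffin sections (6 µm) of hippocampal CA1 stained with HE or anti-GFAP.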
# [5] = system: Rattus norvegicus; test: as §2, with “reduction” for “decrease”, “pyknosis and shrinkage of cells” for “GFAP accumulation”, “hematoxylin/eosin based” for “immunohistochemical”; assay type: functional, organism-based; how it was run: as §3
# [6] = system: Rattus norvegicus; test: Antinociceptive activity in Wistar rat assessed as somato-somatic C-reflex at 0.2 mg/kg, iv by electromyogram analysis relative to control; assay type: functional
# How it was run: (§4)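 Anesthetised adult male Wistar rats (310–370 g; pentobarbital 50 mg/kg ip); jugular vein catheter for iv dosing at 0.2 mg/kg, blood pressure and heart rate monitored, end-tidal CO2 kept near 3.0%. Reflex EMG evoked by single shocks, averaged over ~50 trials at 3-s intervals; response area expressed as percent of control size 0–15 min before injection; mean ± S.E.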
# [7] = system: Rattus norvegicus; test: Antinociceptive activity in Wistar rat assessed as reduction in somato-somatic C-reflex at 0.2 mg/kg, iv by electromyogram analysis relative to control; assay type: functional, organism-based; set-up: dose 0.2 mg/kg; how it was run: as §4
# [8] = Lipophilicity, Log P of the compound; assay type: physicochemical; conditions: octanol/water
# [9] = system: Rattus norvegicus; test: Antinociceptive activity in Wistar rat assessed as reduction in A-reflex at 0.2 mg/kg, iv by electromyogram analysis relative to control; assay type: functional, organism-based; set-up: dose 0.2 mg/kg; how it was run: as §4
# [10] = organism: Rattus norvegicus; test: Ratio of natural cPA effective dose to compound effective dose for antinociceptive activity in Wistar rat assessed as reduction in somato-somatic C-reflex; assay type: functional
smiles,measurement,setting,value
CCCCCC/C=C\CCCCCCCC(=O)OC[C@@H]1CSP(=O)(O)O1,inhibition,[1],40%
CCCCCC/C=C\CCCCCCCC(=O)OC[C@H]1CSP(=O)(O)O1,inhibition,[2],Active
CCCCCC/C=C\CCCCCCCC(=O)OCC1CSP(=O)(O)O1.CCN(CC)CC (racemic),inhibition,[3],> 40%
same,Activity,[4],Active
same,Activity,[5],Active
same,Activity,[6],87%
same,Activity,[7],Active
same,logP,[8],5.96
same,Activity,[9],inactive
CCCCCC/C=C\CCCCCCCC(=O)OCC1COP(=O)([O-])C1.[Na+] (racemic),Activity,[6],83%
same,inhibition,[2],Active
same,fold change (FC),[10],10
CCCCCCCC/C=C\CCCCCCCC(=O)OCC1CSP(=O)(O)O1 (racemic),inhibition,[3],> 40%
CCCCCCCCCCCCCCCC(=O)OCC1CSP(=O)(O)O1 (racemic),inhibition,[3],> 40%
CCCCCCCCCCCCCCCCCC(=O)OCC1CSP(=O)(O)O1 (racemic),inhibition,[3],> 40%
